Assay results pooled from the literature.
Compare with care: the assays were run in different laboratories.
Cathepsin F: Cathepsin F (Homo sapiens, UniProt Q9UBX1)
DRD4: D(4) dopamine receptor (DRD4, Homo sapiens, UniProt P21917)
ABHD6: Monoacylglycerol lipase ABHD6 (ABHD6, Homo sapiens, UniProt Q9BV23)

N=C(N)c1ccc2cc(OC(=O)c3ccc(N=C(N)N)cc3)ccc2c1  inhibition (Cathepsin F; enzyme activity, inhibitor; 10 µM): 0%
C#Cc1n[nH]c2c(-c3cn([C@@H](C)c4ccccn4)c(=O)[nH]c3=O)cc(F)cc12  inhibition (Calcium/calmodulin-dependent protein kinase type 1 (CAMK1, Homo sapiens, UniProt Q14012); enzyme activity, inhibitor; 0.1 µM): 5.7%
CN(C)C(=O)COC(=O)Cc1ccc(OC(=O)c2ccc(NC(=N)N)cc2)cc1  inhibition (Cathepsin F; enzyme activity, inhibitor; 10 µM): 0%
c1ccc(C(NCCNC(c2ccccc2)c2ccccc2)c2ccccc2)cc1  inhibition (D(4) dopamine receptor (DRD4, Homo sapiens, UniProt P21917, del265-296); cell-free assay; 10 µM): 10%
CN(CCN1CCC(OC(=O)Nc2ccccc2-c2ccccc2)CC1)C(=O)c1ccc(CN2CCC(C(N)=O)CC2)cc1  inhibition (DRD4; ligand displacement, radioligand; 1 µM): -4%
CCN(CC)CCCC[C@H](NC(=O)[C@H](CC(C)C)NC(=O)[C@H](C)NC(=O)[C@H](Cc1ccccc1)NC(=O)c1ccc(C(C)(C)C)cc1)C(=O)N[C@@H](CO)C(=O)OC  inhibition (Neurotensin receptor type 1 (NTSR1, Homo sapiens, UniProt P30989); ligand displacement, radioligand; 10 µM): -10%
Cn1cc(-c2cc(F)cc(N3CCn4c(cc5c4CCCC5)C3=O)c2CO)cc(Nc2ccc(N3CCN(C4COC4)CC3)cn2)c1=O  inhibition (Casein kinase II subunit alpha (CSNK2A1, Homo sapiens, UniProt P68400); enzyme activity, inhibitor; 0.1 µM): 18%
COc1cc2c3c(c1OC)-c1cc4c(cc1CC3N(C)CC2)OCO4 (racemic)  inhibition (5-hydroxytryptamine receptor 5A (HTR5A, Homo sapiens, UniProt P47898); ligand displacement, radioligand; 10 µM): 92.8%
C#Cc1n[nH]c2c(-c3cn([C@@H](C)c4ccccc4)c(=O)[nH]c3=O)cc(F)cc12  inhibition (RAC-beta serine/threonine-protein kinase (AKT2, Homo sapiens, UniProt P31751); enzyme activity, inhibitor; 0.1 µM): 4%
Cn1cc(-c2cccc(N3CCc4c(sc5c4CC(C)(C)C5)C3=O)c2CO)cc(Nc2ccncn2)c1=O  inhibition (Beta-adrenergic receptor kinase 1 (GRK2, Homo sapiens, UniProt P25098); enzyme activity, inhibitor; 1 µM): 14%
CN(C(=O)Oc1nsnc1N1CCCCC1)c1ccc(C#N)cc1  inhibition (ABHD6; enzyme activity, inhibitor, fluorescence; 1 µM, lysate): 15%
CCOC(=O)c1ccc(OC(=O)CCCCCNC(=N)N)cc1  inhibition (Cathepsin F; enzyme activity, inhibitor; 10 µM): 2%
COc1ccc(S(=O)(=O)N2CCCCC2)cc1C  inhibition (DRD4; ligand displacement, radioligand; 10 µM): < 30%
CN(C)C(=O)Oc1nsnc1N1CCCCC1  inhibition (ABHD6; enzyme activity, inhibitor, fluorescence; 1 µM, lysate): 10%
